The text below walks through data of ChEMBL document CHEMBL1150866, “Chemical constituents from Lippia sidoides and cytotoxic activity” (J Nat Prod, 2001).

≈ marks a conversion by molar mass, not a printed value.

What all share (assay type): functional, cell-based
The test system of one assay is HL-60. Put plainly: Cytotoxicity against human HL60 cells after 3 days by MTT assay. The following applies: HL-60, 72 h. The essentials: (§1)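 Suspension cells were kept in RPMI1640 with 10% FBS and seeded at 0.5×10^6 cells/100 μL without preincubation. Fresh medium holding 0.39–25 μg/mL drug was added, and cells were exposed for 3 days. MTT in serum-free medium was then given for 3 h at 37 °C, the formazan dissolved in DMSO, and absorbance read at 550 nm.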
In general terms: Formazan colour is commonly taken as a measure of viable cells.

For a further assay, the system named is SW1573. Kind of assay: Cytotoxicity against human SW1573 cells after 3 days by MTT assay. The note with it: SW1573, 72 h. An outline of the steps:
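Adherent cells were grown in RPMI1640 with 10% FBS, plated at 0.2×10^5 cells/100 μL, and left 24 h to attach. Drug in fresh medium was applied at 0.39–25 μg/mL for 3 days. Viability was by MTT in serum-free medium for 3 h at 37 °C, with DMSO solubilization and absorbance at 550 nm.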

For another assay, the system named is CCRF-CEM. Kind of assay: Cytotoxicity against human CEM cells after 3 days by MTT assay. The note with it: 72 h. An outline of the steps: as §1

Regarding `CC(=O)Oc1c(-c2c3c(c4ccccc4c2OC(C)=O)OC(C)(C)C=C3)c2c(c3ccccc13)OC(C)(C)C=C2`, the IC50 in the assay on HL-60, in the assay with SW1573 and with CCRF-CEM was more than 10 µg/mL each time.

Turning to `O=c1cc(-c2ccc(O)c(O)c2)oc2cc(O[C@@H]3O[C@H](CO)[C@@H](O)[C@H](O)[C@H]3O)cc(O)c12` [GALUTEOLIN], the IC50 in the assay on HL-60, with SW1573 and in the assay with CCRF-CEM was more than 10 µg/mL each time.

On to `COc1cc([C@H]2c3cc(O)c(OC)cc3C[C@@H](CO)[C@@H]2CO)ccc1O` [ISOLARICIRESINOL], for which the IC50 with HL-60, in the assay with SW1573 and with CCRF-CEM was more than 10 µg/mL in each case.

For the compound `COc1cc2c(c3ccccc13)OC(C)(C)C=C2` [LAPACHENOL], the IC50 with HL-60, in the assay on SW1573 and in the assay on CCRF-CEM was more than 10 µg/mL in each case.

For `CC1=C[C@H]2C3=C(C(=O)c4ccccc4C3=O)[C@]3(O)c4ccccc4C(=O)[C@@]2(/C=C/C(C)(C)O)[C@H]3C1` [LIPPSIDOQUINONE], the half-inhibitory concentration (IC50) (as a rule, the concentration needed to halve the response being measured) stood at 2.38 µg/mL (≈ 5.1 µM) with HL-60 and 2.58 µg/mL (≈ 5.53 µM) with CCRF-CEM.

For the compound `O=c1cc(-c2ccc(O)c(O)c2)oc2cc(O)cc(O)c12` [LUTEOLIN], the 50% inhibitory concentration (IC50) in the assay on HL-60, in the assay with SW1573 and in the assay with CCRF-CEM was more than 10 µg/mL each time.

In the case of `O=c1c(O)c(-c2ccc(O)c(O)c2)oc2cc(O)cc(O)c12` [QUERCETIN], the concentration for half-maximal inhibition (IC50) with HL-60, in the assay with SW1573 and in the assay with CCRF-CEM was more than 10 µg/mL in each case.

On to `O=C1c2c(O)cc(O)cc2OC(c2ccc(O)c(O)c2)C1O` (stereo unspecified) [TAXIFOLIN], for which the IC50 with HL-60, with SW1573 and in the assay on CCRF-CEM was more than 10 µg/mL in each case.

In the case of `CC(C)=CC1Oc2c(c3c(c4ccccc24)OC(C)(C)C=C3)C2=C1C(=O)c1ccccc1C2=O` (stereo unspecified) [TECOMAQUINONE], the concentration for half-maximal inhibition (IC50) in the assay on HL-60, in the assay with SW1573 and in the assay with CCRF-CEM was more than 10 µg/mL in each case.

As for `Cc1ccc2c(c1)C(=O)c1ccccc1C2=O` [TECTOQUINONE], the half-maximal inhibitory concentration (IC50) in the assay with HL-60, in the assay with SW1573 and with CCRF-CEM was more than 10 µg/mL throughout.

In the case of `CC1(C)C=Cc2c(-c3c4c(c5ccccc5c3O)OC(C)(C)C=C4)c(O)c3ccccc3c2O1` [tectol], the figures for the half-maximal inhibitory concentration (IC50) with HL-60 and in the assay with CCRF-CEM were 1.79 µg/mL (≈ 3.97 µM) and 0.78 µg/mL (≈ 1.73 µM), respectively.
